A selection: hits, their analogues and other compounds. The true share with any hit is near 1.3%.
DDE Tn6 FP inh: inhibitors of Tn6 peptide binding to fibrin DD(E), primary screen, biochemical, fluorescence polarization, human fibrin, Tn6 probe | AID 720509, 2013 | Fibrin DD(E) TRITC-Tn6 fluorescence polarization displacement | 370,000 compounds, 0.21% hits | inhibition, % at 8.3 µM | Fibrinogen beta chain (Homo sapiens), P02675;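 active means inhibition above a per-campaign cutoff: mean of compounds within control limits plus 3 SD, cut at about 15% in these data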
Target sequence (P02675 whole entry, looked up): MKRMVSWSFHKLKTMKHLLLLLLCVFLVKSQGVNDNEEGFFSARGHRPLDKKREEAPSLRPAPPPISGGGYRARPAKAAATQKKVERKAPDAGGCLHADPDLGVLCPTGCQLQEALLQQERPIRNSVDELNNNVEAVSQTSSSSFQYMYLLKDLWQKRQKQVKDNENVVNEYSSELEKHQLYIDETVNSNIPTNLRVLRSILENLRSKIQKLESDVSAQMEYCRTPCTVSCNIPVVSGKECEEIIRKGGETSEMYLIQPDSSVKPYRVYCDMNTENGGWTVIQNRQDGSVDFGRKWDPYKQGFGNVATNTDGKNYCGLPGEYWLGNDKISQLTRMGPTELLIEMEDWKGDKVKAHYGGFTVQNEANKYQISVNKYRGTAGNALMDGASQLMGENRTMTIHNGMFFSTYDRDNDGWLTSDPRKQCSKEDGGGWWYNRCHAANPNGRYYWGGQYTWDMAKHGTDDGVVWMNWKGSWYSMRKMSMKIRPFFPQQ
aDG glyco up: activators of alpha-DG glycosylation, primary screen, uHTS, Pro5-aDG cells, AlphaScreen. 360,000 compounds, 0.22% hits. AID 624168, 2012. alpha-DG glycosylation AlphaScreen (IIH6); 0% Pro5, 100% B10-LARGE cell signal. activation, % at 10 µM;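 active means activation of at least 8% versus controls, or a plate z-score of at least 8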;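 further: Pro5 are CHO cells carrying HIG-tagged alpha-DG that lacks glycosylation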
CendR NRP1 mod: modulators of CendR peptide binding to NRP-1, primary screen, biochemical, fluorescence polarization, uHTS. AID 602438, 2012. 360,000 compounds, 0.85% hits. FAM-RPARPAR peptide binding to NRP-1. inhibition, % at 25 µM. Neuropilin-1 (Homo sapiens), O14786;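 active means inhibition or corrected inhibition above about 18%, plus a signal ratio from 0.5 to 1.5, limit read from the data, passing the limit was not always enough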
DDE Tn7 FP inh: inhibitors of Tn7 peptide binding to fibrin DD(E), primary screen, biochemical, fluorescence polarization, human fibrin, Tn7 probe | FP displacement of FITC-Tn7 peptide from fibrin DD(E); 0% = median of compound wells per plate | inhibition, % at 8.3 µM | 370,000 compounds, 0.13% hits | AID 720508, 2013;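 active means inhibition above the mean of compounds falling within the control limits plus 3 SD of them, cut at about 14% in these data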
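Test system – human fibrin DD(E) · Times – 10 min preincubation, 3 h with tracer, room temperature · Detection – fluorescence polarization of the labelled Tn7 tracer · Measure – percent inhibition normalized to high-control wells · Benchmarks – high control wells with 10 µM unlabelled Aha-Tn7 peptide (full inhibition) · Repeats – singlicate testing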
Hits are given with their value; 0 = inactive; - = no result given.

SMILES	DDE Tn6 FP inh	aDG glyco up	CendR NRP1 mod	DDE Tn7 FP inh
Cc1nc2ccc(NC(=O)c3c(Cl)cccc3Cl)cc2c(=O)[nH]1	0	-	-	0
CC(C)CC(=O)c1c(O)cc(O)c2c1OC1=C(C(=O)C(C)(C)C(=O)C1(C)C)C2CC(C)C (configuration not stated)	0	-	-	0
CCC1(c2ccccc2)NC(=O)N(CC(=O)Nc2ccc3c(c2)CCC3)C1=O (configuration not stated)	0	0	0	0
C[C@@H](NC(=O)c1[nH]cnc1C(=O)Nc1cccc(Cl)c1)c1ccccc1	0	0	26.5	0
CC1CCN(C(=O)CSc2nncn2-c2ccccn2)CC1	0	0	0	0
Cn1c(=O)c(Nc2ccc(Cl)cc2)c2c3c(cccc31)C(=O)c1ccccc1-2	0	-	-	36
Cc1ccc(NC(=O)c2nc[nH]c2C(=O)N[C@@H](C)c2ccccc2)cc1	0	0	31.6	0
Cc1cc(NC(=O)CCC(=O)N(Cc2cccs2)C(C)(C)C(=O)NC2CCCCC2)no1	0	0	19.6	0
COC1(OC)N=C(N)C2(C#N)C(c3ccc(F)cc3)C12C#N (configuration not stated)	0	0	30.8	0
Cc1nc2ccc(NC(=O)[C@H](C)N3C(=O)C4CC=CCC4C3=O)cc2s1 (some centres not stated)	0	0	19	0
NC1=C(Br)C(=O)c2ccccc2C1=O	0	3.9	0	0
CC/C(=C1/C(=O)CC(C)(C)C(C(=O)OC)C1=O)N1CCCC1 (configuration not stated)	0	0	35.0	0
C=CCN=C1NC(c2ccccc2)C(C(=O)OC)=C(C)N1C (configuration not stated)	0	-	-	0
O=C(O)c1ccc(CSC2CCCCC2)cc1	0	0	22.1	0
CSc1nc2ccccc2c(=O)n1C1CCOC(C)(C)C1 (configuration not stated)	0	0	27.7	0
Cc1ccc(S(=O)(=O)N2[C@@H](c3cccc(Cl)c3)C(C(=O)OC(C)(C)C)=CC[C@H]2c2ccc(C(C)C)cc2)cc1	0	0	0	0
CCOC(=O)/C=C/COc1ccccc1[N+](=O)[O-]	0	0	28.4	0
CN1CCN(C2=C(Cl)C(=O)N(c3ccc(Cl)cc3)C2=O)CC1	-	0	0	-
COC1=C(N)C(=O)c2nc(C)ccc2C1=O	0	0	30.9	0
Clc1nc(-c2ccccn2)nc2scc(-c3ccccc3)c12	0	0	30	0
CCCC(=O)N1CCC(NS(=O)(=O)c2ccc3c(c2)CCN3C(C)=O)CC1	0	-	-	0
CC(Oc1cccc(Cl)c1)C(=O)Nc1ccccc1N1CCCCC1 (configuration not stated)	0	0	27.8	0
CC(C)Oc1ccc(F)cc1-c1cc(C(=O)N2CCc3ccccc3C2)[nH]n1	0	0	0	0
N=c1n(CC(=O)c2ccc(Br)cc2)c2ccccc2n1Cc1ccccc1	0	9.1	0	0
O=C(/C=C/c1ccc(O)c(O)c1)c1ccc(S(=O)(=O)N2CCCCCC2)cc1	0	0	21.5	0
SMILES	DDE Tn6 FP inh	aDG glyco up	CendR NRP1 mod	DDE Tn7 FP inh
Nc1ccn(CC(=O)NCCNc2ccc([N+](=O)[O-])cn2)c(=O)n1	0	0	27.7	0
Cn1c(=N)n(CC(=O)c2ccccc2)c2ccccc21	0	0	0	0
O=C(NNC(=O)c1cccc2ccccc12)c1ccc(Cl)c(Cl)c1	0	0	0	0
CCC(=O)N1CCCC(C(=O)Nc2ccc3cn[nH]c3c2)CC1 (configuration not stated)	0	0	0	0
CN(CC(=O)Nc1ccc(F)cc1)C(=O)Cn1c(=O)oc2ccccc21	0	0	0	0
Cc1cnc(C)c(Nc2nc(C(N)Cc3ccc(Cl)cc3)cs2)n1 (configuration not stated)	0	0	0	0
C[C@H]1CN([C@@H](C)CO)C(=O)c2cc(C3=CCCC3)cnc2O[C@@H]1CN(C)C(=O)c1ccncc1	0	0	0	0
Cc1ccc(N2C(=O)C(Cl)=C(N3CCN(C)CC3)C2=O)c(C)c1	0	0	32	0
CN(C)c1ccc(CC(=O)N2CCCC(c3cc(C(=O)Nc4ccc5c(c4)OCO5)no3)C2)cc1 (configuration not stated)	0	0	33.1	0
CC(C)(C)NC(=O)C(c1ccccn1)N(C(=O)c1csnn1)C1CCCCC1 (configuration not stated)	0	0	0	0
COc1cccc(CN(C)C(=O)C(CCSC)NS(=O)(=O)c2ccc3c(c2)OCCO3)c1OC (configuration not stated)	0	0	0	0
Cc1c(C(=O)NCc2ccccc2)oc2ccc(S(=O)(=O)N3CCCC3)cc12	0	0	0	0
CC(=O)Nc1sc2c(c1-c1nc3ccccc3s1)CCN(C(C)C)CC2	0	-	-	0
O=C(NC(=O)N1CCCCC1)c1ccccc1	0	0	26.5	0
C[C@@H]1COc2cc(N3CCOCC3)ccc2S(=O)(=O)N1	0	-	-	0
O=C(CNC(=O)N1CC(=O)Nc2ccccc21)Nc1ccc(Cl)cc1Cl	0	0	0	0
O=C1N2Cc3ccccc3C2CS(=O)(=O)N1C1CCCC1 (configuration not stated)	0	-	-	0
COc1ccc(C(=O)OCC(=O)N2CCN(S(=O)(=O)c3ccc(C)cc3)CC2)cc1[N+](=O)[O-]	0	0	26.2	0
Cn1c(=N)n(CC(=O)c2ccc(Cl)c(Cl)c2)c2ccccc21	0	7.4	0	0
CC(C)Cn1c(N)c(C(=O)COC(=O)c2ccc(Cl)cc2)c(=O)n(C)c1=O	0	0	0	0
C=C1C(=O)C23C(O)C1CCC2C12COC3(O)C(O)C1C(C)(C)CCC2O (configuration not stated)	0	0	0	0
c1ccc(SCc2cn(C[C@H]3CC[C@@H]([C@@H]4CC[C@H](Cn5cc(CSc6ccccc6)nn5)O4)O3)nn2)cc1	0	0	24	0
O=C(C1CCC1)N1CCN(c2cccc(C(F)(F)F)c2)CC1	0	0	0	0
CC(C)CN1C(=O)[C@@]2(CC(=O)N(C)C2c2ccccc2)c2cc(-n3cc(C(C)(C)O)nn3)ccc21 (some centres not stated)	0	-	-	0
CC(C)n1cnc2c(NCc3ccc(S(N)(=O)=O)cc3)nc(NCc3ccc(S(N)(=O)=O)cc3)nc21	0	0	32	0
Cc1ccc2cccc(OC(=O)c3cccnc3Oc3ccccc3)c2n1	0	-	-	0
COC1=CC(=NCl)C=CC1=NCl	-	0	54	-
